Measured values as given in ChEMBL document CHEMBL3286182, “4-aminoquinolone piperidine amides: noncovalent inhibitors of DprE1 with long residence time and potent antimycobacterial activity” (J Med Chem, 2014).
In brackets after ≈: the same amount, converted by molar mass. Activity calls are given as the source filed them. The rule behind the calls is not given here.

Assays:
Escherichia coli [1] = test: Antimicrobial activity against Escherichia coli ARC524 at 100 uM; type: functional, organism-based
Procedure, shortened: (§1)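 Nonmycobacterial panel of Candida albicans, Gram-negative and Gram-positive pathogens.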

Pseudomonas aeruginosa [2] = test: Antimicrobial activity against Pseudomonas aeruginosa ARC545 at 100 uM; type: functional, organism-based; procedure, shortened: as §1
Haemophilus influenzae [3] = test: Antimicrobial activity against Haemophilus influenzae ARC158 at 100 uM; type: functional, organism-based; procedure, shortened: as §1
Staphylococcus aureus = test: Antimicrobial activity against Staphylococcus aureus ARC517 at 100 uM; type: functional, organism-based; procedure, shortened: as §1
[4] = Inhibition of Mycobacterium smegmatis recombinant DprE1 using farnesylphosphoryl-beta-D-ribofuranose as substrate assessed as conversion of amplex red to resorufin after 30 mins; design: species or system Mycolicibacterium smegmatis
Procedure, shortened: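 Msm DprE1 (thioredoxin-6His fusion of Msm Rv3790) at 75 nM, preincubated 30 min with 10 μM FAD. Buffer: 50 mM glycylglycine pH 8.5, 200 mM potassium glutamate, 0.002% Brij-35, 2% DMSO, 25 °C. Started with 300 μM farnesylphosphoryl-β-D-ribofuranose, 0.01 mg/mL HRP and 50 μM Amplex Red.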

[5] = tested on: Mycolicibacterium smegmatis; test: Antimicrobial activity against Mycobacterium smegmatis ATCC 607 at 100 uM; type: functional, organism-based
[6] = tested on: Mycobacterium tuberculosis; test: Antimycobacterial activity against Mycobacterium tuberculosis H37Rv under hypoxic condition after 6 days by resazurin assay; type: functional
Pseudomonas aeruginosa [7] = test: Antimicrobial activity against Pseudomonas aeruginosa ARC546 at 100 uM; type: functional, organism-based; procedure, shortened: as §1
[8] = tested on: Mycolicibacterium smegmatis; test: Antimicrobial activity against Mycobacterium smegmatis mc2155 at 100 uM; type: functional, organism-based; conditions: str. MC2 155
Streptococcus pneumoniae = test: Antimicrobial activity against Streptococcus pneumoniae ARC548 at 100 uM; type: functional, organism-based; procedure, shortened: as §1
Escherichia coli [9] = test: Antimicrobial activity against Escherichia coli ARC523 at 100 uM; type: functional, organism-based; procedure, shortened: as §1
[10] = tested on: Mycobacterium tuberculosis; test: Antimycobacterial activity against Mycobacterium tuberculosis H37Rv after 5 days by standard microdilution method; type: functional; conditions: 120 h
Klebsiella pneumoniae = test: Antimicrobial activity against Klebsiella pneumoniae ARC1865 at 100 uM; type: functional, organism-based; procedure, shortened: as §1
Candida albicans = test: Antimicrobial activity against Candida albicans ARC527 at 100 uM; type: functional, organism-based; procedure, shortened: as §1
Haemophilus influenzae [11] = test: Antimicrobial activity against Haemophilus influenzae ARC446 at 100 uM; type: functional, organism-based; procedure, shortened: as §1
[12] = tested on: Mycobacterium tuberculosis; test: Antimycobacterial activity against Mycobacterium tuberculosis over expressing InhA after 5 days by standard microdilution method; type: functional; conditions: 120 h
[13] = tested on: Mycobacterium tuberculosis; test: Antimycobacterial activity against Mycobacterium tuberculosis over expressing DprE1 after 5 days by standard microdilution method; type: functional; conditions: 120 h
[14] = tested on: Mycobacterium tuberculosis; test: Antimycobacterial activity against Mycobacterium tuberculosis over expressing TopA after 5 days by standard microdilution method; type: functional; conditions: 120 h
[15] = tested on: Mycobacterium tuberculosis; test: Antimycobacterial activity against Mycobacterium tuberculosis over expressing PimA after 5 days by standard microdilution method; type: functional; conditions: 120 h

| Compound | Activity (Escherichia coli [1]) | Activity (Pseudomonas aeruginosa [2]) | Activity (Haemophilus influenzae [3]) | Activity (Staphylococcus aureus) | IC50 [4] [nM] | Activity [5] | Activity [6] | Activity (Pseudomonas aeruginosa [7]) | Activity [8] | Activity (Streptococcus pneumoniae) | Activity (Escherichia coli [9]) | MIC [10] [µM] | Activity (Klebsiella pneumoniae) | Activity (Candida albicans) | Activity (Haemophilus influenzae [11]) | MIC [12] [µM] | MIC [13] [µM] | MIC [14] [µM] | MIC [15] [µM] |
| --- | --- | --- | --- | --- | --- | --- | --- | --- | --- | --- | --- | --- | --- | --- | --- | --- | --- | --- | --- |
| Cc1onc(C(=O)N2CCC(Nc3cc(=O)[nH]c4ccc(F)cc34)CC2)c1C | inactive | inactive | inactive | inactive | < 6 | inactive | inactive | inactive | inactive | inactive | inactive | 6.2 (≈ 2.38 µg/mL) | inactive | inactive | inactive | – | – | – | – |
| Cn1cc(C(=O)N2CCC(Nc3cc(=O)[nH]c4ccccc34)CC2)cn1 | inactive | inactive | inactive | inactive | 2200 | inactive | inactive | inactive | inactive | inactive | inactive | 140 (≈ 49.2 µg/mL) | inactive | inactive | inactive | – | – | – | – |
| C[C@H]1COC2(CCN(c3nc(=O)c4cc(C(F)(F)F)cc([N+](=O)[O-])c4s3)CC2)O1 [BTZ-043] | – | – | – | – | – | – | – | – | – | – | – | 0.003 (≈ 0.00129 µg/mL) | – | – | – | 0.003 (≈ 0.00129 µg/mL) | 12.5 (≈ 5.39 µg/mL) | 0.012 (≈ 0.00518 µg/mL) | 0.003 (≈ 0.00129 µg/mL) |
| COc1c(N2C[C@@H]3CCCN[C@@H]3C2)c(F)cc2c(=O)c(C(=O)O)cn(C3CC3)c12 [MOXIFLOXACIN] | – | – | – | – | – | – | – | – | – | – | – | – | – | – | – | 0.16 (≈ 0.0642 µg/mL) | 0.08 (≈ 0.0321 µg/mL) | 0.31 (≈ 0.124 µg/mL) | – |
| Cn1ncc(C(=O)N2CCC(Nc3cc(=O)[nH]c4cc(F)ccc34)CC2)c1Cl | inactive | inactive | inactive | inactive | 7 | inactive | inactive | inactive | inactive | inactive | inactive | 3.1 (≈ 1.25 µg/mL) | inactive | inactive | inactive | – | – | – | – |
| CC(C)n1ncc(C(=O)N2CCC(Nc3cc(=O)[nH]c4ccccc34)CC2)c1Cl | inactive | inactive | inactive | inactive | 7000 | inactive | inactive | inactive | inactive | inactive | inactive | 100 (≈ 41.4 µg/mL) | inactive | inactive | inactive | – | – | – | – |
| CCn1ncc(C(=O)N2CCC(Nc3cc(=O)[nH]c4ccc(F)cc34)CC2)c1Cl | inactive | inactive | inactive | inactive | 45 | inactive | inactive | inactive | inactive | inactive | inactive | 12.5 (≈ 5.22 µg/mL) | inactive | inactive | inactive | – | – | – | – |
